Assay [1] relates to Rattus norvegicus. As to the kind of experiment: Concentration required to produce 25% increase in intraventricular pressure(LV dp/dt). The assay is classed as functional, Cardiac ventricle. The method in brief:
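Isolated perfused male rat heart (400–600 g; pentobarbital 50 mg/kg ip, heparin 2000 units ip), Krebs-Henseleit bicarbonate buffer at constant 70 mmHg, 37 °C, spontaneous beating; LV dP/dt expressed as percent change from control; concentration giving a 25% increase (or decrease) in LV dP/dt determined graphically, minimum two hearts.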

The target in assay [2] is Voltage-gated L-type calcium channel (Rattus norvegicus, UniProt P22002+Q02485+P27732). As to the kind of experiment: Inhibition of [3H]nitrendipine binding to calcium channels in the rat brain. The format is tissue-based.
Assay [3] is filed under the species Rattus norvegicus. As to the kind of experiment: Concentration required to produce 25% increase in coronary flow. The format is functional. The procedure, abridged:
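Langendorff isolated hearts from male rats (400–600 g), pentobarbital 50 mg/kg ip anesthesia, heparin 2000 units ip; retrograde aortic perfusion with modified Krebs-Henseleit bicarbonate buffer, about 15 mL/min for 2–3 min, then constant 70 mmHg pressure, 37 °C; spontaneously beating. Coronary flow taken as percent change from control; EC25 (25% increase) read graphically from at least two hearts.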

The species named for another assay is Oryctolagus cuniculus. The assay can be described thus: The compound was tested for inhibition of potassium depolarized Rabbit aorta. The assay is classed as functional.

Where only a bound is given, the exact number is not on record here.

As to `CCOC(=O)[C@@H]1C(C2=C(O)c3ccccc3CC2)=NC(C)=C(C#N)[C@H]1c1ccccc1C(F)(F)F`, the EC25 with Rattus norvegicus [1] is greater than 1 µM; in the assay listed under Rattus norvegicus [3], 1 µM. In addition, the IC50 in assay [2] is greater than 1 µM.
Regarding `CCOC(=O)[C@@H]1/C(=C/C(=O)c2ccccc2)N=C(C)/C(=C(/O)OCC)[C@H]1c1ccccc1[N+](=O)[O-]`, the results for the EC25 in the assay with Rattus norvegicus [1] and in the assay filed under Rattus norvegicus [3] were 2.2 µM and 0.1 µM, respectively. Also, the IC50 stood at 0.0311 µM in assay [2] and 17 µM in the assay listed under Oryctolagus cuniculus.
With `CCOC(=O)C1=C(C)N=C(C2=C(O)c3ccccc3CC2)[C@@H](C(=O)OCC)[C@@H]1c1ccccc1C(F)(F)F`, the half-maximal inhibitory concentration (IC50) in assay [2] was greater than 1 µM.
Still for that read-out and setting: as for `CCOC(=O)CC1=NC(C)=C(C#N)C(c2ccccc2C(F)(F)F)/C1=C(\O)OCC` (configuration not stated), the figure is 0.1496 µM.
As to `CCOC(=O)C1=C(C)N=C(/C=C(\O)c2ccccc2)[C@@H](C(=O)OCC)[C@@H]1c1ccccc1`, the EC25 was 0.5 µM in the assay on Rattus norvegicus [1] and 0.2 µM in the assay filed under Rattus norvegicus [3]. In assay [2], the 50% inhibitory concentration (IC50) is 0.9128 µM.
As to `CCOC(=O)[C@@H]1/C(=C/C(=O)c2ccc(Cl)cc2)N=C(C)/C(=C(/O)OCC)[C@H]1c1ccccc1C(F)(F)F`, the EC25 with Rattus norvegicus [1] and in the assay filed under Rattus norvegicus [3] was less than 0.1 µM each time. The IC50 in assay [2] turned out to be 0.1625 µM.
`CCOC(=O)C1=C(C)N=C(/C=C(\O)OCC)C(C(=O)OCC)C1c1ccccc1C(F)(F)F` (configuration not stated): the concentration for an effect of 25% (EC25) with Rattus norvegicus [1] is greater than 0.3 µM; in the assay filed under Rattus norvegicus [3], less than 0.1 µM. Moreover, in assay [2], the IC50 is 0.3469 µM.
On to `CCOC(=O)[C@@H]1/C(=C/C(=O)c2ccccc2Cl)N=C(C)/C(=C(/O)OCC)[C@H]1c1ccccc1C(F)(F)F`, for which the IC50 in assay [2] was greater than 1 µM.
Consider `CCOC(=O)[C@@H]1/C(=C/C(=O)c2ccc(C)cc2)N=C(C)/C(=C(/O)OCC)[C@H]1c1ccccc1C(F)(F)F`, for which the EC25 in the assay with Rattus norvegicus [1] is greater than 0.3 µM; in the assay filed under Rattus norvegicus [3], 0.13 µM. Moreover, in assay [2], the half-inhibitory concentration (IC50) was determined as 0.4137 µM.
Regarding `CCOC(=O)[C@@H]1C(/C=C(\O)c2ccccc2)=NC(C)=C([N+](=O)[O-])[C@H]1c1ccccc1C(F)(F)F`, the EC25 was greater than 0.3 µM with Rattus norvegicus [1] and 0.1 µM in the assay filed under Rattus norvegicus [3]. Moreover, the half-inhibitory concentration (IC50) in assay [2] worked out at 0.3358 µM.
As for `CCOC(=O)[C@@H]1C(/C=C(\O)c2ccccc2)=NC2=C(C(=O)CCC2)[C@H]1c1ccccc1C(F)(F)F`, the EC25 was determined as 1.5 µM in the assay on Rattus norvegicus [1] and 1.4 µM in the assay listed under Rattus norvegicus [3]. Besides, the IC50 in assay [2] is greater than 1 µM.
In the case of `CCOC(=O)[C@@H]1/C(=C/C(=O)c2ccccc2)N=C(C)/C(=C(/O)OCC)[C@H]1c1ccccc1C(F)(F)F`, the 25% effect concentration (EC25) was greater than 3 µM in the assay with Rattus norvegicus [1] and less than 0.1 µM in the assay filed under Rattus norvegicus [3]. In addition, the concentration for half-maximal inhibition (IC50) in assay [2] was found to be 0.2969 µM.
`CCOC(=O)[C@@H]1/C(=C/C(=O)c2ccccc2)N=C(C)/C(=C(/O)OCC)[C@H]1c1cccc(Cl)c1Cl`: the 25% effect concentration (EC25) in the assay with Rattus norvegicus [1] was greater than 0.3 µM; in the assay filed under Rattus norvegicus [3], 0.2 µM. In addition, the IC50 in assay [2] is 0.0277 µM.
As to `CCO/C(O)=C1C(C)=N/C(=C\C(=O)c2ccccc2)[C@@H](C(=O)c2ccccc2)[C@@H]\1c1ccccc1C(F)(F)F`, the 25% effect concentration (EC25) with Rattus norvegicus [1] was 1.2 µM; in the assay filed under Rattus norvegicus [3] it was 0.38 µM. For the same molecule, the IC50 in assay [2] worked out at 0.5914 µM.
For `CCOC(=O)[C@@H]1/C(=C/C(=O)c2ccncc2)N=C(C)/C(=C(/O)OCC)[C@H]1c1ccccc1C(F)(F)F`, the 25% effect concentration (EC25) in the assay on Rattus norvegicus [1] is greater than 0.3 µM; in the assay listed under Rattus norvegicus [3], 0.03 µM. Also, the figures for the IC50 (in assay [2]; in the assay listed under Oryctolagus cuniculus) were 0.0255 µM and 3.1 µM, respectively.
For `CCOC(=O)[C@@H]1/C(=C/C(=O)c2ccc(N(C)C)cc2)N=C(C)/C(=C(/O)OCC)[C@H]1c1ccccc1C(F)(F)F` the same measures were greater than 0.3 µM, 0.2 µM, 0.0317 µM and 2.7 µM.
On to `CCOC(=O)CC1=C(C(=O)OCC)C(c2ccccc2C(F)(F)F)/C(=C(\O)OCC)C(C)=N1` (configuration not stated), for which the concentration for half-maximal inhibition (IC50) in assay [2] was 0.02 µM.
The same measure, in the same setting: as for `CC1=C([N+](=O)[O-])[C@@H](c2ccccc2C(F)(F)F)[C@H](C(=O)c2ccccc2)C(/C=C(\O)c2ccccc2)=N1`, the figure is greater than 1 µM.
As to `CCOC(=O)[C@@H]1/C(=C/C(=O)c2ccc(F)cc2)N=C(C)/C(=C(/O)OCC)[C@H]1c1ccccc1C(F)(F)F`, the figures for the concentration for an effect of 25% (EC25) with Rattus norvegicus [1] and in the assay listed under Rattus norvegicus [3] were greater than 0.3 µM and 0.3 µM, respectively. Also, the figures for the IC50 (in assay [2]; in the assay listed under Oryctolagus cuniculus) were 0.1167 µM and 150 µM, respectively.
In the case of `CCOC(=O)C1C(/C=C(\O)c2ccccc2)=NC(C)=C(C#N)C1c1ccccc1C(F)(F)F` (configuration not stated), the values for the EC25 in the assay with Rattus norvegicus [1] and in the assay listed under Rattus norvegicus [3] were 3 µM and 0.3 µM, respectively. Besides, in assay [2], the concentration for half-maximal inhibition (IC50) came to 1.021 µM.
For the molecule `COC(=O)C1=C(C)NC(C)=C(C(=O)OC)C1c1ccccc1[N+](=O)[O-]` [NIFEDIPINE], the results for the 25% effect concentration (EC25) with Rattus norvegicus [1] and in the assay filed under Rattus norvegicus [3] were 0.3 µM and 0.01 µM, respectively. This molecule displayed an IC50 in the assay listed under Oryctolagus cuniculus of 0.2 µM.

These data come from ChEMBL document CHEMBL1124189, “2-(2-Aryl-2-oxoethylidene)-1,2,3,4-tetrahydropyridines. Novel isomers of 1,4-dihydropyridine calcium channel blockers” (J Med Chem, 1988).
